Reference: ChEMBL document CHEMBL3351984, “Structure-based design and synthesis of antiparasitic pyrrolopyrimidines targeting pteridine reductase 1” (J Med Chem, 2014)
Calls of active or inactive are those of the source. No cut-off for these calls is given here.

Tested on: Trypanosoma brucei brucei
Assay: Antitrypanocidal activity against Trypanosoma brucei brucei Lister 427 infected in ICR mouse assessed as reduction in parasitemia at 30 mg/kg, ip qd administered 24 hrs post infection for 4 consecutive days
Type: functional, organism-based
Design: dose 30 mg/kg
Settings: not given

SMILES | Activity
Nc1nc(N)c2c(-c3ccccc3)c(-c3ccc(F)cc3)[nH]c2n1 | Active

Tested on: Mus musculus
Assay: Toxicity in ICR mouse assessed as transient clinical signs at 30 mg/kg, ip
Type: organism-based
Design: dose 30 mg/kg, route intraperitoneal
Settings: in vivo

SMILES | Activity
Nc1nc(N)c2c(-c3ccccc3)c(-c3ccc(F)cc3)[nH]c2n1 | Toxic

Tested on: Mus musculus
Assay: Toxicity in ICR mouse assessed as fatality at 100 mg/kg, ip
Type: organism-based
Design: dose 100 mg/kg, route intraperitoneal
Settings: in vivo
Outline: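 Maximum tolerated dose study in mice at 10, 30 and 100 mg/kg, scoring clinical signs and fatality.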

SMILES | Activity
Nc1nc(N)c2c(-c3ccccc3)c(-c3ccc(F)cc3)[nH]c2n1 | Toxic

Tested on: Mus musculus
Assay: Toxicity in ICR mouse assessed as clinical signs at 10 mg/kg, ip
Type: organism-based
Design: dose 10 mg/kg, route intraperitoneal
Settings: in vivo

SMILES | Activity
Nc1nc(N)c2c(-c3ccccc3)c(-c3ccc(F)cc3)[nH]c2n1 | Non-toxic

Tested on: Trypanosoma brucei brucei
Assay: Antitrypanocidal activity against bloodstream forms of Trypanosoma brucei brucei Lister 427 after 6 hrs by time-kill assay
Type: functional, organism-based
Settings: not given

SMILES | Activity
Nc1nc(N)c(C(C[N+](=O)[O-])c2ccccc2)c(=O)[nH]1 (stereo unspecified) | inactive
Nc1nc2[nH]c(-c3ccc(F)cc3)c(-c3ccccc3)c2c(=O)[nH]1 | inactive
Cc1ccc(C(C[N+](=O)[O-])c2c(N)nc(N)nc2N)cc1 (stereo unspecified) | inactive
N#Cc1c[nH]c2nc(N)nc(N)c12 | inactive
CC(C)COc1nc(N)nc(N)c1C(C[N+](=O)[O-])c1ccc(F)cc1 (stereo unspecified) | inactive
COc1nc(N)nc2[nH]cc(C#N)c12 | inactive
Nc1nc(N)c2c(-c3ccccc3)c(-c3ccccc3)[nH]c2n1 | inactive
Nc1nc(N)c(C(C[N+](=O)[O-])c2ccc(F)cc2)c(NC2CCCCC2)n1 (stereo unspecified) | inactive
Nc1nc(N2CCSCC2)c2cc[nH]c2n1 | inactive
Nc1nc(N)c(C(C[N+](=O)[O-])c2ccc(F)cc2)c(=O)[nH]1 (stereo unspecified) | inactive
Nc1nc(N)c(C(CCc2ccccc2)C[N+](=O)[O-])c(=O)[nH]1 (stereo unspecified) | inactive
Nc1nc2[nH]c(-c3ccc(CCCN4CCOCC4)cc3)c(-c3ccccc3)c2c(=O)[nH]1 | inactive
Cc1ccc(C(C[N+](=O)[O-])c2c(N)nc(N)[nH]c2=O)cc1 (stereo unspecified) | inactive
Nc1nc(N)c2c(-c3ccccc3)c(-c3ccc(F)cc3)[nH]c2n1 | inactive
Nc1nc2[nH]c(-c3ccccc3)c(-c3ccccc3)c2c(=O)[nH]1 | inactive
Nc1nc(N)c(C(C[N+](=O)[O-])c2ccc(F)cc2)c(N)n1 (stereo unspecified) | inactive
Nc1nc(N)c(C(CCc2ccccc2)C[N+](=O)[O-])c(N)n1 (stereo unspecified) | inactive
Nc1nc(N)c(C(C[N+](=O)[O-])c2ccccc2)c(N)n1 (stereo unspecified) | inactive
N#Cc1c(-c2cccc(C=O)c2)[nH]c2nc(N)nc(N)c12 | inactive
N#Cc1c[nH]c2nc(N)nc(N3CCSCC3)c12 | inactive
Nc1nc2[nH]cc(CCc3ccccc3)c2c(=O)[nH]1 | inactive
CC(C)Oc1nc(N)nc(N)c1C(C[N+](=O)[O-])c1ccc(F)cc1 (stereo unspecified) | inactive
